The text below walks through data of ChEMBL document CHEMBL4477241, “Structure-Activity Relationship Studies for Enhancer of Zeste Homologue 2 (EZH2) and Enhancer of Zeste Homologue 1 (EZH1) Inhibitors” (J Med Chem, 2016).

Test [1] addresses Histone-lysine N-methyltransferase EZH2 (Homo sapiens, UniProt O75530+Q15022+Q15910). Put plainly: Inhibition of EZH2 histone methyltransferase activity of EZH2/EED/SUZ12 protein complex (unknown origin) using histone H3 peptide as substrate (21 to 44 residues) in presence of [3H]-S-adenosylmethionine after 2 hrs by scintillation proximity assay. An outline of the steps:
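20 nM EZH2 trimeric complex with 2 μM 3H-SAM and 1 μM biotinylated H3(21–44) in 20 mM Tris-HCl pH 8, 5 mM DTT, 0.01% Triton X-100. Incubated 1 h at 23 °C, quenched with guanidine hydrochloride, then 2 h streptavidin flash-plate capture. Activity scaled between no-compound and no-enzyme counts.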

Test [2] concerns the target T1, Histone-lysine N-methyltransferase EZH1 (Homo sapiens, UniProt Q92800).
T1 sequence (Q92800 whole entry): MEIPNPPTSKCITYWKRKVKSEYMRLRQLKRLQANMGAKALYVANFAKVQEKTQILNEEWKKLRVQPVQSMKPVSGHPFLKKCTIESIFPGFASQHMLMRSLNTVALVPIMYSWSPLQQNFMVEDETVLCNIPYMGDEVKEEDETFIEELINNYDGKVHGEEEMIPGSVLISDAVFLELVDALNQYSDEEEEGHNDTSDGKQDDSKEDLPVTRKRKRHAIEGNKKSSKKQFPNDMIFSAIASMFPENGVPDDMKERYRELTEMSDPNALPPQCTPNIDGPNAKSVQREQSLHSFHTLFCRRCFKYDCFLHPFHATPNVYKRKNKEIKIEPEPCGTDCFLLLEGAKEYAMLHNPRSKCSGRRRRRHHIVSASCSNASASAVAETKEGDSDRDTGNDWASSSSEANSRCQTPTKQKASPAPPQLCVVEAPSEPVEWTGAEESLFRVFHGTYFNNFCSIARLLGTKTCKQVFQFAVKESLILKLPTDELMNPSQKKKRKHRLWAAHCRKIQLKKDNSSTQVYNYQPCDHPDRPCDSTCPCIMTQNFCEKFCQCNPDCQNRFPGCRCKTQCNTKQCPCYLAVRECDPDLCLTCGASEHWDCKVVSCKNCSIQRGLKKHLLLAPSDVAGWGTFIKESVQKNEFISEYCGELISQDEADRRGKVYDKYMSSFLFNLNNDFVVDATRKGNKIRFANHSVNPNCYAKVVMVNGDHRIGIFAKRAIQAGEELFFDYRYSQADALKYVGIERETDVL
In words: Inhibition of EZH1 histone methyltransferase activity of EZH1/EED/SUZ12/RBBP4/AEBP2 protein complex (unknown origin) using histone H3 peptide as substrate (21 to 44 residues) in presence of [3H]-S-adenosylmethionine after 2 hrs by scintillation proximity assay. An outline of the steps: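 10 nM EZH1 pentameric complex with 4 μM 3H-SAM and 1 μM biotinylated H3(21–44) in 20 mM Tris-HCl pH 8, 5 mM DTT, 0.01% Triton X-100. Reaction run 1 h at 23 °C, stopped with guanidine hydrochloride, then captured 2 h on a streptavidin flash plate. Counts normalized to no-compound (100%) and no-enzyme (0%) controls.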
For orientation: Scintillation proximity formats need no separation of bound from free tracer.

Structures are written as SMILES. Where only a bound is given, the exact number is not on record here.

Sequence of Histone-lysine N-methyltransferase EZH2 (Q15910 whole entry, the tested form may be a part, one chain of several): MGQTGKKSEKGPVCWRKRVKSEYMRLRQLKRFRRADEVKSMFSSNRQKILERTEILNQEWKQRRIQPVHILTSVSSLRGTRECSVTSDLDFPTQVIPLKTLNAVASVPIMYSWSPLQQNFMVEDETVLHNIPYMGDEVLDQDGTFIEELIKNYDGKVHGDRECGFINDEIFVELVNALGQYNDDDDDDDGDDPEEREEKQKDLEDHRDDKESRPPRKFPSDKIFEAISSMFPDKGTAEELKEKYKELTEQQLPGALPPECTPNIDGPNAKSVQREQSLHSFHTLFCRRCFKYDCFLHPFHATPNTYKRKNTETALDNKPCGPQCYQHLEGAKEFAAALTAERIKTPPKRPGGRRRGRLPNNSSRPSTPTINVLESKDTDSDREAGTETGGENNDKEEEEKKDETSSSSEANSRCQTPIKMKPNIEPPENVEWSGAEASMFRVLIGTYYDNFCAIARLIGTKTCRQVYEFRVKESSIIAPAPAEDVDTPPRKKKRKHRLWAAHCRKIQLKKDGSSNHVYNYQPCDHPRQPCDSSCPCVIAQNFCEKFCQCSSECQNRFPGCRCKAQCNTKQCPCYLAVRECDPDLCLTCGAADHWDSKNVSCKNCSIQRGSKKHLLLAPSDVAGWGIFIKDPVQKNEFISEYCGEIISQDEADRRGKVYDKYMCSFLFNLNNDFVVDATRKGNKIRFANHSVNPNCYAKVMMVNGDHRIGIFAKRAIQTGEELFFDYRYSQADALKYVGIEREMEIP

For orientation: IC50 means the concentration that gives 50% inhibition. As to `CCCc1cc(C)[nH]c(=O)c1CNC(=O)c1cc(-c2ccc(C(F)(F)F)cn2)cc2c1cnn2C(C)C`, the IC50 is 64 nM in test [1] and above 5000 nM in test [2].

Take `CCCc1cc(C)[nH]c(=O)c1CNC(=O)c1cc(N2CCCNCC2)cc2c1cnn2C(C)C`: the IC50 is 42 nM in test [1] and above 2500 nM in test [2].

As to `CCCc1cc(C)[nH]c(=O)c1CNC(=O)c1cc(NC2CCNCC2)cc2c1cnn2C(C)C`, the half-maximal inhibitory concentration (IC50) in test [1] was 26 nM; in test [2], above 1250 nM.

As for `CCc1cc(C)[nH]c(=O)c1CNC(=O)c1cc(-c2ccc(N3CCN(C(C)C)CC3)nc2)cc2c1cnn2C(C)C`, the IC50 in test [1] came to 12 nM; in test [2] it was 810 nM.

On to `CCCCc1cc(C)[nH]c(=O)c1CNC(=O)c1cc(-c2ccc(N3CCN(C(C)C)CC3)nc2)cc2c1cnn2C(C)C`, for which the figures for the 50% inhibitory concentration (IC50) in test [1] and in test [2] were below 10 nM and 160 nM, respectively.

As for `CCCc1cc(C)[nH]c(=O)c1CNC(=O)c1cc(C2CCNCC2)cc2c1cnn2C(C)C`, the IC50 in test [1] is 11 nM; in test [2], 613 nM.

On to `CCCc1cc(C)[nH]c(=O)c1CNC(=O)c1cc(N2CCNCC2)cc2c1cnn2C(C)C`, for which the IC50 was found to be 17 nM in test [1] and 880 nM in test [2].

As for `CCCc1cc(C)[nH]c(=O)c1CNC(=O)c1cc(Br)cc2c1cnn2C(C)C`, the 50% inhibitory concentration (IC50) was 35 nM in test [1] and above 5000 nM in test [2].

As to `CCCc1cc(C)[nH]c(=O)c1CNC(=O)c1cc(-c2ccc(F)cn2)cc2c1cnn2C(C)C`, the IC50 in test [1] was 22 nM; in test [2], 773 nM.
